Data on 3 compounds can be found in ChEMBL document CHEMBL4020832, “Development of (6 R)-2-Nitro-6-[4-(trifluoromethoxy)phenoxy]-6,7-dihydro-5 H-imidazo[2,1- b][1,3]oxazine (DNDI-8219): A New Lead for Visceral Leishmaniasis” (J Med Chem, 2018).

The test system of series [1] is Liver. The experiment in a line: Metabolic stability in human liver microsomes assessed as parent compound remaining at 0.5 uM after 0.5 hr. Format: ADME, microsome. On the technique in general: Liver microsomes are a subcellular fraction often used to study metabolism.
For series [2], the system named is Liver. As to the kind of experiment: Metabolic stability in CD-1 mouse liver microsomes assessed as parent compound remaining at 0.5 uM after 0.5 hr. Format: ADME, microsome.
Series [3] can be described thus: Metabolic stability in hamster liver microsomes assessed as parent compound remaining at 0.5 uM after 0.5 hr. The conditions noted are these: read-out: Stability. Format: ADME, microsome.
The nature of series [4]: Initial concentration in Swiss albino mouse at 1 mg/kg, iv by LC-MS/MS analysis. The conditions noted are these: in vivo. Format: ADME, organism-based. The procedure, abridged:
(§1)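 Male Swiss albino mice given 1 mg/kg iv in 20% NMP/40% PEG-400 in 100 mM citrate buffer pH 3. Plasma sampled at 0.083, 0.25, 0.5, 1, 2, 4, 6, 8, 10, 24 and 48 h. Levels measured by LC–MS/MS; noncompartmental PK parameters.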

Series [5] can be described thus: Clearance in Swiss albino mouse at 1 mg/kg, iv by LC-MS/MS analysis. Format: ADME, organism-based. Particulars: in vivo.
Series [6] can be described thus: Volume of distribution at steady state in Swiss albino mouse at 1 mg/kg, iv by LC-MS/MS analysis. Format: ADME, organism-based. Particulars: in vivo, read-out: Vdss. The procedure, abridged:
as §1

The test system of series [7] is Mus musculus. The experiment in a line: (§2) Half life in Swiss albino mouse at 1 mg/kg, iv by LC-MS/MS analysis. Particulars: in vivo. Format: ADME, organism-based.
A short description of series [8]: AUClast in Swiss albino mouse at 1 mg/kg, iv after 24 to 48 hrs by LC-MS/MS analysis. Format: ADME, organism-based. Particulars: in vivo.
Series [9] in a line: Cmax in Swiss albino mouse at 25 mg/kg, po by LC-MS/MS analysis. Format: ADME, organism-based. Set-up: dose 25 mg/kg, route oral. Particulars: in vivo.
Series [10] in a line: Tmax in Swiss albino mouse at 25 mg/kg, po by LC-MS/MS analysis. Format: ADME, organism-based. Particulars: in vivo. The procedure, abridged: (§3)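 Male Swiss albino mice dosed orally at 25 mg/kg as a suspension in 0.5% CMC/0.08% Tween 80 in water. Plasma sampled 0.25–48 h, analysed by LC–MS/MS. F from dose-normalized AUClast against a 1 mg/kg iv dose.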
Series [11] is described as follows: AUClast in Swiss albino mouse at 25 mg/kg, po after 24 to 48 hrs by LC-MS/MS analysis. Format: ADME, organism-based. Particulars: in vivo.
Series [12] relates to Mus musculus. The experiment in a line: Oral bioavailability in Swiss albino mouse at 25 mg/kg by LC-MS/MS analysis. Format: ADME, organism-based. Particulars: in vivo. Put shortly: as §3
Series [13] can be described thus: as §2. Format: ADME, organism-based. The conditions noted are these: Swiss albino, in vivo.

One may read the clearance as the rate of elimination divided by the concentration. A high value points to a high capacity for elimination. The term AUC(0-t) denotes the area under the concentration-time curve up to a stated or last time point. High values mean high exposure, low ones low exposure. What is called Cmax is the maximum level reached in the sampled fluid or tissue. As usually defined, the Tmax is the time at which the peak concentration occurs. The term half-life denotes how long it takes for the measured level to halve.

Turning to `O=[N+]([O-])c1cn2c(n1)OCC(COc1ccc(OC(F)(F)F)cc1)C2` (stereo unspecified), the Stability in series [1] worked out at 78%; in series [2] it was 88%. In addition, the remaining at 0.5 h, 0.5 µM in [3] was determined as 70%. Further, the C0 in series [4] was 0.34 µg/mL. In addition, the clearance in [5] turned out to be 0.78 L/h/kg. Also, in series [6], the Vd stood at 2.5 L/kg. In series [7], this compound had a t1/2 of 2 h. The results for the AUC(0-t) in series [8] and in series [11] were 1.25 µg·h/mL and 15.7 µg·h/mL, respectively. Further, the highest level in [9] (Cmax) was 1.5 µg/mL. Further, in series [10], the Tmax was 1 h. Moreover, the F in series [12] was determined as 50%.
Turning to `O=[N+]([O-])c1cn2c(n1)OCC(COc1ccc(-c3ccc(OC(F)(F)F)cc3)nc1)C2` (stereo unspecified), in series [2], the Stability amounted to 96%. In addition, the remaining at 0.5 h, 0.5 µM in series [3] worked out at 88%. Further, the C0 in series [4] came to 0.75 µg/mL. The same compound registered a clearance in series [5] of 0.072 L/h/kg. In series [6], the Vd stood at 1.9 L/kg. The compound also gave a half-life in series [13] of 20 h. Further, the concentration in series [9] peaked (Cmax) at 0.87 µg/mL. Also, the Tmax in series [10] came to 10 h. The compound also yielded a F in [12] of 11%.
In the case of `O=[N+]([O-])c1cn2c(n1)OCC(COc1ccc(-c3ccc(F)cc3)nc1)C2` (stereo unspecified), the remaining at 0.5 h, 0.5 µM in series [3] was 64%. The compound also returned a C0 in series [4] of 0.44 µg/mL. The compound also returned a clearance in series [5] of 0.312 L/h/kg. Also, the Vd in series [6] worked out at 1.8 L/kg. The half-life in [13] is 2.7 h. Further, the AUC(0-t) in series [8] was found to be 3.18 µg·h/mL; in series [11] it was 12 µg·h/mL. The Cmax in series [9] was 0.84 µg/mL. Further, the time of peak concentration (Tmax) in [10] was determined as 8 h. In [12], the F is listed as 15%.
